Sampled rows, rich in hits. Any-hit rate of the full collection: about 1.8%.
Tn7 DDE FP – DD(E)-Tn7 binding inhibition, primary FP screen; P02675; FP displacement of FITC-Tn7 peptide from fibrin DD(E); 0% = median of compound wells per plate; inhibition, % at 8.3 µM; actives 0.13% (n = 370,000); AID 720508;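 active = inhibition above the mean of compounds falling within the control limits plus 3 SD of them, cut at about 14% in these data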;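 note: 0% = plate median of compound wells and 100% = 10 µM Aha-Tn7 peptide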
Target sequence (P02675 whole entry, looked up): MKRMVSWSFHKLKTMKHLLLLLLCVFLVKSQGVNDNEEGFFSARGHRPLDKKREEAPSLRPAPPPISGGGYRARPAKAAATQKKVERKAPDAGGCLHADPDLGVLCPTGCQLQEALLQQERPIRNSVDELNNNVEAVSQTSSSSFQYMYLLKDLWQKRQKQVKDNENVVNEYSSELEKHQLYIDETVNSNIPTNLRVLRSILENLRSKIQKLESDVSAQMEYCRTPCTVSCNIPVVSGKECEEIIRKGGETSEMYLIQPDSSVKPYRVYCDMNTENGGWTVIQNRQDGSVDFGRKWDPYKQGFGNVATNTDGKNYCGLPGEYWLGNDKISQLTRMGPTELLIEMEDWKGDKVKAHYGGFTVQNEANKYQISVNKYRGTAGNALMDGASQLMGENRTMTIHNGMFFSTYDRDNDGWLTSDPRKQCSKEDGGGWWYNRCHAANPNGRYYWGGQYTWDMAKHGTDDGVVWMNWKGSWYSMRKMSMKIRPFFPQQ
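Assay system: Human fibrin DD(E) protein | Medium: Tris buffer with calcium and detergent, pH 7.8 | Reagent: 0.1 µM fluorescent Tn7 | Compound dosing: Single point at 8.3 µM | Times: 10 min preincubation, 3 h with tracer, room temperature | Detection: Fluorescence polarization of the labelled Tn7 tracer | Controls: Aha-Tn7 high control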
DDE Tn6 FP inh – DD(E)-Tn6 binding inhibition, primary FP screen | P02675 | Fibrin DD(E) TRITC-Tn6 fluorescence polarization displacement | inhibition, % at 8.3 µM | actives 0.21% (n = 370,000);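 active = inhibition above a per-campaign cutoff: mean of compounds within control limits plus 3 SD, cut at about 15% in these data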;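 note: 0% = median of all compound wells on the plate and 100% = blocking peptide control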
CAL PDZ FP-1 – blocks peptide binding to human CAL PDZ domain. Q9HD26. purified CAL PDZ, TMR-peptide fluorescence polarization, 1 h. inhibition, % at 20 µM. actives 0.02% (n = 330,000);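 active = highest replicate inhibition of at least 40%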;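 note: plate controls were DMSO neutral control wells for no effect and unlabeled competitor peptide control wells for full effect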
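Control set: unlabelled peptide and DMSO controls / Material: purified CerCALP PDZ construct / Timing: 1 h incubation at room temperature before polarization reading / Doses: 20 µM, one dose / Detection: fluorescence polarization (mP)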
GRK2 aptamer HTS – blocks RNA aptamer binding to human GRK2; P25098; bead flow cytometry, FAM-aptamer displacement from GRK2; inhibition of aptamer binding, % at 10 µM; actives 0.59% (n = 330,000); AID 488847;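 active = inhibition of aptamer binding above 40%, roughly 3 SD of noise, on plates passing a quality check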;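 note: median bead fluorescence of bound FAM aptamer so fluorescent compounds give negative values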
ARNT-TACC3 inh – disrupts binding between human ARNT and TACC3. inhibition, % at 9.99 µM. Q9Y6A5. AlphaScreen His-ARNT PAS-B/GST-TACC3 binding, luminescence; TACC3 fragment carries E629A point mutation. actives 0.66% (n = 390,000);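 active = mean inhibition of replicates at least 50% and at least half of replicates each reaching 50%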;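 note: 0% = complete ARNT plus TACC3 wells and 100% = ARNT alone without TACC3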
CAL PDZ FP-2 – inhibitors of human CAL PDZ peptide binding; Q9HD26; purified CAL PDZ, TMR-peptide fluorescence polarization, 1 h; inhibition, % at 24.9 µM; actives 0.92% (n = 300,000); AID 602252;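 active = mean inhibition of at least 30% with at least half of replicates also reaching 30%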;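 note: 0% = DMSO neutral control and 100% = excess unlabeled competitor peptide PRC23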
Active calls of the source: *; . = no result given; + = active, no number; ! = a repeat was not active.

SMILES	Tn7 DDE FP	DDE Tn6 FP inh	CAL PDZ FP-1	GRK2 aptamer HTS	ARNT-TACC3 inh	CAL PDZ FP-2
Cc1ccccc1OCc1nc2ccccc2[nH]1	-5	-8	-1	3	2	41*
CC(CN1CCN(C)CC1)OC(=O)c1ccccc1Cl (stereo not given)	8	-1	-2	3	-8	-3
Cc1ccc(S(=O)(=O)N(C)C[C@H]2OCCCC[C@@H](C)Oc3ccc(NC(=O)c4ccncc4)cc3C(=O)N([C@H](C)CO)C[C@@H]2C)cc1	.	.	.	.	-9	.
CCCc1cc(CNC(=O)C2CCC(=O)N(CCc3cccc(F)c3)C2)on1 (stereo not given)	0	-6	-1	3	-1	35*
Cc1ccccc1NC(=O)CN1C(=O)CSc2ccccc21	0	2	0	0	-9	38*
CCC(=O)Nc1ccc2c(c1)C(=O)N(C)C[C@H](OC)[C@H](C)CN(CCc1ccccc1)[C@H](C)CO2	.	.	.	.	-9	.
O=C(NCCc1ccccc1C(F)(F)F)C1CCC(=O)N(CCCN2CCCC2=O)C1 (stereo not given)	-3	0	0	1	-2	52*
COc1ccc(NC(=O)N(C)C[C@@H]2Oc3ncc(C#C[C@H](C)O)cc3C(=O)N([C@H](C)CO)C[C@H]2C)cc1	.	.	.	.	-3	.
CCOc1ccc2[nH]c3c(NCC(C)C)ncnc3c2c1	.	.	-1	0	-2	81*
CCOC(=O)C1CCCN(CCC(=O)Nc2cc(OC)ccc2OC)C1 (stereo not given)	-2	1	0	0	-1	2
O=C(CNc1ccc2ccccc2c1)N/N=C/c1ccc(C(=O)O)cc1	-1	-2	-2	4	.	-3
COc1cc(/C=N/NC(=O)CC#N)cc(Br)c1O	1	0	0	1	58*	0
O=C1OC(c2ccc3c(c2)OCO3)=N/C1=C\c1ccc(C(=O)O)cc1	4	-8	0	53*	17	.
CCSc1nnc(NC(=O)CSc2nncc(=O)n2N)s1	-3	-9	0	4	70*	0
CCNC(=O)/C(C#N)=C/c1c(N2CCN(C)CC2)nc2c(C)cccn2c1=O	4	3	-1	2	0	43*
CCCN(CCC)C(=O)C[n+]1cccc(/C=N/O)c1	1	2	0	49*	-6	0
CC(C)CNC(=O)OCc1cn(Cc2ccccc2C(F)(F)F)nn1	6	4	.	.	.	.
COc1ccc(S(=O)(=O)Nc2ccc3c(c2)C(=O)N([C@@H](C)CO)C[C@H](C)[C@@H](CN(C)C(=O)Cc2ccccc2)OCCCC[C@H](C)O3)cc1	.	.	.	.	16	.
Cc1ccc(S(=O)(=O)N(C)C[C@@H]2Oc3ccc(NC(=O)Cn4cnnn4)cc3C(=O)N([C@@H](C)CO)C[C@H]2C)cc1	-6	-3	-1	0	+!	0
CN(C)CCN(C(=O)c1ccc2c(c1)OCCO2)c1nc2cc3c(cc2s1)OCO3	-6	5	-3	0	7	-4
C[C@H](NC(=O)C[C@H]1C=C[C@@H](NC(=O)C2CC2)[C@H](CO)O1)c1ccccc1	.	.	.	.	3	.
COc1ccccc1CNC(=O)C[C@@H]1C[C@@H]2c3cc(NC(=O)Cc4ccncc4)ccc3O[C@@H]2[C@H](CO)O1	.	.	.	.	41*	.
Cc1ccc2c(c1)C(c1ccccc1)N(C(=O)c1ccccc1[N+](=O)[O-])CC(=O)N2 (stereo not given)	2	-8	0	1	-2	71*
O=C(CSc1nc(-c2ccccc2)c(-c2ccccc2)[nH]1)NCC1CCCO1 (stereo not given)	7	-6	0	4	1	-1
COc1ccc(NC(=O)N(C)C[C@@H]2Oc3c(NC(=O)c4nc5ccccc5s4)cccc3C(=O)N([C@H](C)CO)C[C@@H]2C)cc1	.	.	.	.	29	.
CC1CCCCC12NC(=O)N(CC(=O)OCc1cccc(F)c1)C2=O (stereo not given)	-7	-3	0	3	-29	56*
COC1=CC(=O)c2nc(Cl)ccc2C1=O	-8	-12	.	.	.	.
COc1ccc(CC(=O)NCCC(C)C)cc1S(=O)(=O)N1CCOCC1	4	4	-2	3	-2	42*
CCCCOCCCNC(=O)CCCOc1ccccc1	-2	-3	1	1	-3	-5
COCCn1c(-c2ccc(OC)cc2)nc2ccccc21	0	-1	1	24	1	-3

Compound activity as filed in PubChem BioAssay.
